Measured values as given in ChEMBL document CHEMBL1137680, “A class of potent tyrosinase inhibitors: alkylidenethiosemicarbazide compounds” (Eur J Med Chem, 2009).

Biological target: T1, Tyrosinase (Agaricus bisporus, UniProt O42713)
T1 sequence (O42713 whole entry): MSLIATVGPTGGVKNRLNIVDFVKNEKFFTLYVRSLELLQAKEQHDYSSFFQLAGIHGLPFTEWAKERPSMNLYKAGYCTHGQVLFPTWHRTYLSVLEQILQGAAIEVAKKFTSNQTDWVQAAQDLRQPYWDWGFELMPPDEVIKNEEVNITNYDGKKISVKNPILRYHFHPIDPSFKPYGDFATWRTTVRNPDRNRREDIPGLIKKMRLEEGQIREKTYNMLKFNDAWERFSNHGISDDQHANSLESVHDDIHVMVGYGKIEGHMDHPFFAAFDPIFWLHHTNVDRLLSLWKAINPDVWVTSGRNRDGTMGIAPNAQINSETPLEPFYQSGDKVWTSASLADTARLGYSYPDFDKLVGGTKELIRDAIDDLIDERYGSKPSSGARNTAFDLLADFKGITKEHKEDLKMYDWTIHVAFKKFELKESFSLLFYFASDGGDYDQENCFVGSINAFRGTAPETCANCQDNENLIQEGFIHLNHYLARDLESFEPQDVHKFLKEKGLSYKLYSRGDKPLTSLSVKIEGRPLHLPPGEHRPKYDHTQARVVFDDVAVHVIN
Assay: Inhibition of mushroom tyrosinase
How it was run: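 Mushroom tyrosinase diphenolase activity, 30 units (0.2 mg/mL), preincubated 10 min at 25 °C with compound in 50 mM phosphate buffer pH 6.8; compound diluted from DMSO stock. At least eight inhibitor concentrations; IC50 interpolated from dose-response curves.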

| IC50 | Compound |
| --- | --- |
| 850 nM | Cc1ccc(C)n1NC(N)=S |
| 230 nM | C/C=N\NC(N)=S |
| 620 nM | CC(C)/C=N\NC(N)=S |
| 200 nM | CC/C=N\NC(N)=S |
| 2700 nM | NC(=S)N/N=C\C=C\c1ccccc1 |
| 170 nM | NC(=S)NN=C1CCCC1 |
| 950 nM | NC(=S)NN=C1CCCCC1 |
| 1000 nM | C/C=C/C=N\NC(N)=S |
| 11500 nM | CC(C)=C/C(C)=N\NC(N)=S |
| 15100 nM | NC(=S)N/N=C1\CCCC(=O)C1 |
| 280 nM | CC/C(C)=N\NC(N)=S |
| 86 nM | CC(C)=NNC(N)=S |
